Experimental data from ChEMBL document CHEMBL4325889, “Natural products hybrids: 3,5,4'-Trimethoxystilbene-5,6,7-trimethoxyflavone chimeric analogs as potential cytotoxic agents against diverse human cancer cells” (Eur J Med Chem, 2019).

Tests used:
Assay type in all cases: functional
SN12C = assay: Growth inhibition of human SN12C cells at 10 uM after 48 hrs by SRB assay relative to control; details: read-out: GI
Procedure, shortened: (§1)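 Screened at the National Cancer Institute by the standard NCI protocol using the sulforhodamine B assay, which measures cellular protein. Single dose of 10 µM. Result is percent growth inhibition; values above 100% mean cell number fell below the initial population. Values are the average of duplicates.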

NCI-H226 = assay: Growth inhibition of human NCI-H226 cells at 10 uM after 48 hrs by SRB assay relative to control; details: NCI-H226, 48 h, read-out: GI; procedure, shortened: as §1
SF-539 = assay: Growth inhibition of human SF539 cells at 10 uM after 48 hrs by SRB assay relative to control; details: SF-539, 48 h, read-out: GI; procedure, shortened: as §1
U-251 = assay: Growth inhibition of human U251 cells at 10 uM after 48 hrs by SRB assay relative to control; details: U-251, 48 h, read-out: GI
Procedure, shortened: (§2)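 NCI screen against its human cancer cell line panel by the standard NCI protocol, SRB protein stain. Single dose of 10 μM. Percent growth inhibition versus control; values above 100% mean the cell population fell below the starting number. Each value is the mean of duplicates.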

SR = assay: Growth inhibition of human SR cells at 10 uM after 48 hrs by SRB assay relative to control; details: read-out: GI; procedure, shortened: as §2
RXF 393 = assay: Growth inhibition of human RXF393 cells at 10 uM after 48 hrs by SRB assay relative to control; details: RXF 393, 48 h, read-out: GI; procedure, shortened: as §1
MDA-MB-468 = assay: Growth inhibition of human MDA-MB-468 cells at 10 uM after 48 hrs by SRB assay relative to control; details: MDA-MB-468, 48 h, read-out: GI; procedure, shortened: as §1
HL-60(TB) = assay: Growth inhibition of human HL-60(TB) cells at 10 uM after 48 hrs by SRB assay relative to control; details: HL-60, 48 h, read-out: GI
Procedure, shortened: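 Run at NCI under its standard single-dose protocol against a leukemia cell panel. Cells were exposed to 10 µM; growth was read by sulforhodamine B staining of cellular protein and expressed as % growth inhibition versus untreated control. Values above 100% mean the cell population fell below the starting count (cytocidal). Each value is the average of duplicates.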

UACC-257 = assay: Growth inhibition of human UACC257 cells at 10 uM after 48 hrs by SRB assay relative to control; details: UACC-257, 48 h, read-out: GI; procedure, shortened: as §2
SK-MEL-2 = assay: Growth inhibition of human SK-MEL-2 cells at 10 uM after 48 hrs by SRB assay relative to control; details: SK-MEL-2, 48 h, read-out: GI; procedure, shortened: as §1
SK-MEL-28 = assay: Growth inhibition of human SK-MEL-28 cells at 10 uM after 48 hrs by SRB assay relative to control; details: SK-MEL-28, 48 h, read-out: GI; procedure, shortened: as §1
SNB-75 = assay: Growth inhibition of human SNB75 cells at 10 uM after 48 hrs by SRB assay relative to control; details: SNB-75, 48 h, read-out: GI; procedure, shortened: as §2
NCI/ADR-RES = assay: Growth inhibition of human NCI/ADR-RES cells at 10 uM after 48 hrs by SRB assay relative to control; details: read-out: GI; procedure, shortened: as §1
TK-10 = assay: Growth inhibition of human TK10 cells at 10 uM after 48 hrs by SRB assay relative to control; details: TK-10, 48 h, read-out: GI; procedure, shortened: as §2
786-0 = assay: Growth inhibition of human 786-0 cells at 10 uM after 48 hrs by SRB assay relative to control; details: 786-0, 48 h, read-out: GI; procedure, shortened: as §1
SK-MEL-5 = assay: Growth inhibition of human SK-MEL-5 cells at 10 uM after 48 hrs by SRB assay relative to control; details: SK-MEL-5, 48 h, read-out: GI; procedure, shortened: as §1
HCT-116 = assay: Growth inhibition of human HCT116 cells at 10 uM after 48 hrs by SRB assay relative to control; details: HCT-116, 48 h, read-out: GI; procedure, shortened: as §1
SF-295 = assay: Growth inhibition of human SF295 cells at 10 uM after 48 hrs by SRB assay relative to control; details: SF-295, 48 h, read-out: GI; procedure, shortened: as §1
Hs-578T = assay: Growth inhibition of human Hs 578T cells at 10 uM after 48 hrs by SRB assay relative to control; details: read-out: GI; procedure, shortened: as §1
LOX IMVI = assay: Growth inhibition of human LOXIMVI cells at 10 uM after 48 hrs by SRB assay relative to control; details: read-out: GI; procedure, shortened: as §1
DU-145 = assay: Growth inhibition of human DU145 cells at 10 uM after 48 hrs by SRB assay relative to control; details: DU-145, 48 h, read-out: GI; procedure, shortened: as §1
COLO 205 = assay: Growth inhibition of human COLO205 cells at 10 uM after 48 hrs by SRB assay relative to control; details: COLO 205, 48 h, read-out: GI; procedure, shortened: as §1
NCI-H322M = assay: Growth inhibition of human NCI-H322M cells at 10 uM after 48 hrs by SRB assay relative to control; details: read-out: GI; procedure, shortened: as §1
A549 = assay: Growth inhibition of human A549 cells at 10 uM after 48 hrs by SRB assay relative to control; details: A549, 48 h, read-out: GI; procedure, shortened: as §1
RPMI-8226 = assay: Growth inhibition of human RPMI8226 cells at 10 uM after 48 hrs by SRB assay relative to control; details: RPMI-8226, 48 h, read-out: GI; procedure, shortened: as §1
CCRF-CEM = assay: Growth inhibition of human CCRF-CEM cells at 10 uM after 48 hrs by SRB assay relative to control; details: read-out: GI; procedure, shortened: as §1
HCC 2998 = assay: Growth inhibition of human HCC2998 cells at 10 uM after 48 hrs by SRB assay relative to control; details: HCC 2998, 48 h, read-out: GI; procedure, shortened: as §1
IGROV-1 = assay: Growth inhibition of human IGROV1 cells at 10 uM after 48 hrs by SRB assay relative to control; details: IGROV-1, 48 h, read-out: GI; procedure, shortened: as §1
Malme-3M = assay: Growth inhibition of human MALME-3M cells at 10 uM after 48 hrs by SRB assay relative to control; details: read-out: GI; procedure, shortened: as §1
NCI-H23 = assay: Growth inhibition of human NCI-H23 cells at 10 uM after 48 hrs by SRB assay relative to control; details: NCI-H23, 48 h, read-out: GI; procedure, shortened: as §1
HOP-92 = assay: Growth inhibition of human HOP92 cells at 10 uM after 48 hrs by SRB assay relative to control; details: HOP-92, 48 h, read-out: GI; procedure, shortened: as §1
K562 = assay: Growth inhibition of human K562 cells at 10 uM after 48 hrs by SRB assay relative to control; details: K562, 48 h, read-out: GI; procedure, shortened: as §1
MCF7 = assay: Growth inhibition of human MCF7 cells at 10 uM after 48 hrs by SRB assay relative to control; details: MCF7, 48 h, read-out: GI; procedure, shortened: as §1
HCT-15 = assay: Growth inhibition of human HCT15 cells at 10 uM after 48 hrs by SRB assay relative to control; details: HCT-15, 48 h, read-out: GI; procedure, shortened: as §1

Row | SMILES | inhibition of growth at 10 µM (SN12C) [%] | inhibition of growth at 10 µM (NCI-H226) [%] | inhibition of growth at 10 µM (SF-539) [%] | inhibition of growth at 10 µM (U-251) [%] | inhibition of growth at 10 µM (SR) [%] | inhibition of growth at 10 µM (RXF 393) [%] | inhibition of growth at 10 µM (MDA-MB-468) [%] | inhibition of growth at 10 µM (HL-60(TB)) [%] | inhibition of growth at 10 µM (UACC-257) [%] | inhibition of growth at 10 µM (SK-MEL-2) [%] | inhibition of growth at 10 µM (SK-MEL-28) [%] | inhibition of growth at 10 µM (SNB-75) [%] | inhibition of growth at 10 µM (NCI/ADR-RES) [%] | inhibition of growth at 10 µM (TK-10) [%] | inhibition of growth at 10 µM (786-0) [%] | inhibition of growth at 10 µM (SK-MEL-5) [%] | inhibition of growth at 10 µM (HCT-116) [%] | inhibition of growth at 10 µM (SF-295) [%] | inhibition of growth at 10 µM (Hs-578T) [%] | inhibition of growth at 10 µM (LOX IMVI) [%] | further results
1 | COc1ccc(NC(=O)c2cccc(-c3cc(=O)c4c(O)c(OC)c(OC)cc4o3)c2)cc1 | 15.7 | 8.07 | 43.9 | 26.8 | 19.2 | 8.01 | 15.7 | -29.7 | 20.8 | 16.6 | -4.12 | 105 | 14.7 | -5.09 | 57 | 8.61 | 29.5 | -3.77 | 43.9 | 20.2 | inhibition of growth at 10 µM (DU-145): 3.06%; inhibition of growth at 10 µM (COLO 205): 2.39%; inhibition of growth at 10 µM (NCI-H322M): 0.54%; inhibition of growth at 10 µM (A549): 18.7%; inhibition of growth at 10 µM (RPMI-8226): 7.48%; inhibition of growth at 10 µM (CCRF-CEM): 16%; inhibition of growth at 10 µM (HCC 2998): -1.16%; inhibition of growth at 10 µM (IGROV-1): 4.86%; inhibition of growth at 10 µM (Malme-3M): 19.4%; inhibition of growth at 10 µM (NCI-H23): 8.74%; inhibition of growth at 10 µM (HOP-92): 76.4%; inhibition of growth at 10 µM (K562): 8.23%; inhibition of growth at 10 µM (MCF7): 6.72%; inhibition of growth at 10 µM (HCT-15): -7.36%
2 | COc1cc2oc(-c3cccc(C(=O)Nc4ccc5c(c4)OCO5)c3)cc(=O)c2c(OC)c1OC | 30.8 | 21.2 | 14.7 | 9.36 | 52.4 | 29 | 1.72 | 30.3 | 5.96 | -2.38 | 20.4 | -1.27 | 35.1 | 16.1 | 7.44 | 47.2 | 27.3 | 2.37 | 14 | 81.5 | inhibition of growth at 10 µM (DU-145): 18.7%; inhibition of growth at 10 µM (COLO 205): 24.4%; inhibition of growth at 10 µM (NCI-H322M): 22.6%; inhibition of growth at 10 µM (A549): 25.5%; inhibition of growth at 10 µM (RPMI-8226): 79.1%; inhibition of growth at 10 µM (CCRF-CEM): 36.6%; inhibition of growth at 10 µM (HCC 2998): 2.03%; inhibition of growth at 10 µM (IGROV-1): 39.8%; inhibition of growth at 10 µM (Malme-3M): 1.22%; inhibition of growth at 10 µM (NCI-H23): 10.3%; inhibition of growth at 10 µM (HOP-92): 21.9%; inhibition of growth at 10 µM (K562): 25.8%; inhibition of growth at 10 µM (MCF7): 17.9%; inhibition of growth at 10 µM (HCT-15): 28.2%
3 | COc1cccc(NC(=O)c2cccc(-c3cc(=O)c4c(O)c(OC)c(OC)cc4o3)c2)c1 | 19 | 41.5 | 20.7 | 23.9 | 47.7 | 25.8 | 46 | 17.5 | 8.74 | 2.64 | 14.2 | 1.94 | 25.8 | 6.27 | 14.2 | 26.8 | 30.7 | 17.6 | 45.5 | 36.8 | inhibition of growth at 10 µM (DU-145): 19.4%; inhibition of growth at 10 µM (COLO 205): 24.3%; inhibition of growth at 10 µM (NCI-H322M): 12.9%; inhibition of growth at 10 µM (A549): 26.6%; inhibition of growth at 10 µM (RPMI-8226): 53.6%; inhibition of growth at 10 µM (CCRF-CEM): 34.7%; inhibition of growth at 10 µM (HCC 2998): -3.54%; inhibition of growth at 10 µM (IGROV-1): 12%; inhibition of growth at 10 µM (Malme-3M): 12.3%; inhibition of growth at 10 µM (NCI-H23): 25.4%; inhibition of growth at 10 µM (HOP-92): 33.6%; inhibition of growth at 10 µM (K562): 16.9%; inhibition of growth at 10 µM (MCF7): 13.2%; inhibition of growth at 10 µM (HCT-15): 25.7%
4 | COc1cc(NC(=O)c2cccc(-c3cc(=O)c4c(O)c(OC)c(OC)cc4o3)c2)cc(OC)c1OC | 37 | 92.3 | 48.3 | 55.2 | 45.6 | 25 | 40.1 | 22 | 33.9 | 30.4 | 22.6 | 67.8 | 50.6 | 25.2 | 33.7 | 60.8 | 55.2 | 38.5 | 104 | 67 | inhibition of growth at 10 µM (DU-145): 42.8%; inhibition of growth at 10 µM (COLO 205): 32.3%; inhibition of growth at 10 µM (NCI-H322M): 25.6%; inhibition of growth at 10 µM (A549): 59.5%; inhibition of growth at 10 µM (RPMI-8226): 73%; inhibition of growth at 10 µM (CCRF-CEM): 41.9%; inhibition of growth at 10 µM (HCC 2998): 34%; inhibition of growth at 10 µM (IGROV-1): 29.6%; inhibition of growth at 10 µM (Malme-3M): 49%; inhibition of growth at 10 µM (NCI-H23): 65.1%; inhibition of growth at 10 µM (HOP-92): 43.9%; inhibition of growth at 10 µM (K562): 45.5%; inhibition of growth at 10 µM (MCF7): 50.6%; inhibition of growth at 10 µM (HCT-15): 40.1%
